Columns and labels:
Type in all cases: functional, cell-based
MDA-MB-231 = assay: Antiproliferative activity against human MDA-MB-231 cells measured after 72 hrs by MTT assay; conditions: MDA-MB-231, 72 h
How it was run: (§1)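 MTT antiproliferation assay on human breast cancer lines MDA-MB-231, SUM-159, MCF-7 and Bcap-37 and on mouse 4T1 breast cancer cells. IC50 values were taken from the MTT read-out. Adriamycin served as the positive control.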

SUM-159-PT = assay: Antiproliferative activity against human SUM159 cells measured after 72 hrs by MTT assay; how it was run: as §1
MCF7 = assay: Antiproliferative activity against human MCF7 cells measured after 72 hrs by MTT assay; conditions: MCF7, 72 h; how it was run: as §1
Bcap37 = assay: Antiproliferative activity against human Bcap37 cells measured after 72 hrs by MTT assay; conditions: Bcap37, 72 h; how it was run: as §1
4T1 = assay: Antiproliferative activity against mouse 4T1 cells measured after 72 hrs by MTT assay; conditions: 4T1, 72 h; how it was run: as §1

C=C1C(=O)O[C@H]2[C@H]1CC/C(COC(=O)/C(=C/c1cc(OC)ccc1OC)c1ccc(OCC)cc1)=C\CC[C@@]1(C)O[C@@H]21
IC50 (MDA-MB-231): 1.87 µM

C=C1C(=O)O[C@H]2[C@H]1CC/C(COC(=O)/C=C/c1ccccc1C(F)(F)F)=C\CC[C@@]1(C)O[C@@H]21
IC50 (MDA-MB-231): 0.74 µM | IC50 (SUM-159-PT): 0.85 µM | IC50 (MCF7): 2.01 µM | IC50 (Bcap37): 1.89 µM | IC50 (4T1): 1.16 µM

C=C1C(=O)O[C@H]2[C@H]1CC/C(COC(=O)/C=C/c1ccc(OC)cc1OC)=C\CC[C@@]1(C)O[C@@H]21
IC50 (MDA-MB-231): 0.55 µM | IC50 (SUM-159-PT): 0.8 µM | IC50 (MCF7): 0.89 µM | IC50 (Bcap37): 1.15 µM | IC50 (4T1): 1.41 µM

C=C1C(=O)O[C@H]2[C@H]1CC/C(COC(=O)/C=C/c1cccc(Br)c1)=C\CC[C@@]1(C)O[C@@H]21
IC50 (MDA-MB-231): 1.64 µM

C=C1C(=O)O[C@H]2[C@H]1CC/C(COC(=O)CCc1cc(OC)ccc1OC)=C\CC[C@@]1(C)O[C@@H]21
IC50 (MDA-MB-231): 1.88 µM

C=C1C(=O)O[C@H]2[C@H]1CC/C(COC(=O)/C(=C/c1cc(OC)ccc1OC)c1ccc(C)cc1)=C\CC[C@@]1(C)O[C@@H]21
IC50 (MDA-MB-231): 2.95 µM

C=C1C(=O)O[C@H]2[C@H]1CC/C(COC(=O)/C=C/c1ccc(O)cc1)=C\CC[C@@]1(C)O[C@@H]21
IC50 (MDA-MB-231): 1.89 µM

C=C1C(=O)O[C@H]2[C@H]1CC/C(COC(=O)/C=C/c1ccccc1Br)=C\CC[C@@]1(C)O[C@@H]21
IC50 (MDA-MB-231): 1.33 µM

C=C1C(=O)O[C@H]2[C@H]1CC/C(COC(=O)CCc1c(OC)cccc1OC)=C\CC[C@@]1(C)O[C@@H]21
IC50 (MDA-MB-231): 2.3 µM

C=C1C(=O)O[C@H]2[C@H]1CC/C(COC(=O)/C=C/c1ccc3ccccc3c1)=C\CC[C@@]1(C)O[C@@H]21
IC50 (MDA-MB-231): 1.48 µM

C=C1C(=O)O[C@H]2[C@H]1CC/C(COC(=O)/C=C/c1ccc(Cl)cc1)=C\CC[C@@]1(C)O[C@@H]21
IC50 (MDA-MB-231): 1.22 µM

COc1ccc(OC)c(/C=C/C(=O)OC/C2=C/CC[C@@]3(C)O[C@H]3[C@H]3OC(=O)[C@@H](C)[C@@H]3CC2)c1
IC50 (MDA-MB-231): 6.8 µM

C=C1C(=O)O[C@H]2[C@H]1CC/C(COC(=O)/C=C/c1ccccc1C)=C\CC[C@@]1(C)O[C@@H]21
IC50 (MDA-MB-231): 1.79 µM

C=C1C(=O)O[C@H]2[C@H]1CC/C(COC(=O)/C=C/c1ccc(OC)cc1)=C\CC[C@@]1(C)O[C@@H]21
IC50 (MDA-MB-231): 1.73 µM

C=C1C(=O)O[C@H]2[C@H]1CC/C(COC(=O)/C=C/c1ccc(F)cc1)=C\CC[C@@]1(C)O[C@@H]21
IC50 (MDA-MB-231): 1.32 µM

C=C1C(=O)O[C@H]2[C@H]1CC/C(COC(=O)/C=C/c1c(OC)cc(OC)cc1OC)=C\CC[C@@]1(C)O[C@@H]21
IC50 (MDA-MB-231): 1.09 µM

C=C1C(=O)O[C@H]2[C@H]1CC/C(COC(=O)/C=C/c1ccc(C)cc1)=C\CC[C@@]1(C)O[C@@H]21
IC50 (MDA-MB-231): 2.27 µM

COC(=O)/C=C/c1cc(OC)ccc1OC
IC50 (MDA-MB-231): > 50 µM

C=C1C(=O)O[C@H]2[C@H]1CC/C(COC(=O)/C=C/c1ccco1)=C\CC[C@@]1(C)O[C@@H]21
IC50 (MDA-MB-231): 2.25 µM

COC(=O)/C=C/c1c(OC)cccc1OC
IC50 (MDA-MB-231): > 20 µM

C=C1C(=O)O[C@H]2[C@H]1CC/C(COC(=O)/C=C/c1c(Br)cccc1Br)=C\CC[C@@]1(C)O[C@@H]21
IC50 (MDA-MB-231): 1.5 µM

C=C1C(=O)O[C@H]2[C@H]1CC/C(COC(=O)/C=C/c1ccc(C#N)cc1)=C\CC[C@@]1(C)O[C@@H]21
IC50 (MDA-MB-231): 1.8 µM

C=C1C(=O)O[C@H]2[C@H]1CC/C(COC(=O)/C=C/c1cccs1)=C\CC[C@@]1(C)O[C@@H]21
IC50 (MDA-MB-231): 1.8 µM

C=C1C(=O)O[C@H]2[C@H]1CC/C(COC(=O)/C=C/c1ccncc1)=C\CC[C@@]1(C)O[C@@H]21
IC50 (MDA-MB-231): 2.79 µM

C=C1C(=O)O[C@H]2[C@H]1CC/C(COC(=O)/C=C/c1cccc(OC)c1)=C\CC[C@@]1(C)O[C@@H]21
IC50 (MDA-MB-231): 1.84 µM

C=C1C(=O)O[C@H]2[C@H]1CC/C(COC(=O)/C(=C/c1cc(OC)ccc1OC)c1ccc(Cl)cc1)=C\CC[C@@]1(C)O[C@@H]21
IC50 (MDA-MB-231): 2.02 µM

C=C1C(=O)O[C@H]2[C@H]1CC/C(COC(=O)/C(=C/c1cc(OC)ccc1OC)c1ccccc1)=C\CC[C@@]1(C)O[C@@H]21
IC50 (MDA-MB-231): 2.01 µM

C=C1C(=O)O[C@H]2[C@H]1CC/C(COC(=O)/C=C/c1ccc(OCC)cc1)=C\CC[C@@]1(C)O[C@@H]21
IC50 (MDA-MB-231): 1.58 µM

C=C1C(=O)O[C@H]2[C@H]1CC/C(COC(=O)c1c(OC)cccc1OC)=C\CC[C@@]1(C)O[C@@H]21
IC50 (MDA-MB-231): 3.55 µM

C=C1C(=O)O[C@H]2[C@H]1CC/C(COC(=O)/C(=C/c1cc(OC)ccc1OC)CC)=C\CC[C@@]1(C)O[C@@H]21
IC50 (MDA-MB-231): 2.25 µM

C=C1C(=O)O[C@H]2[C@H]1CC/C(COC(=O)/C=C/c1cccnc1)=C\CC[C@@]1(C)O[C@@H]21
IC50 (MDA-MB-231): 3.27 µM

C=C1C(=O)O[C@H]2[C@H]1CC/C(COC(=O)/C=C/c1cccc(OC)c1OC)=C\CC[C@@]1(C)O[C@@H]21
IC50 (MDA-MB-231): 1.74 µM

C=C1C(=O)O[C@H]2[C@H]1CC/C(COC(=O)/C(C)=C/c1cc(OC)ccc1OC)=C\CC[C@@]1(C)O[C@@H]21
IC50 (MDA-MB-231): 1.76 µM

C=C1C(=O)O[C@H]2[C@H]1CC/C(COC(=O)/C(=C/c1cc(OC)ccc1OC)CCC)=C\CC[C@@]1(C)O[C@@H]21
IC50 (MDA-MB-231): 7.53 µM

C=C1C(=O)O[C@H]2[C@H]1CC/C(CO)=C\CC[C@@]1(C)O[C@@H]21
IC50 (MDA-MB-231): 5.59 µM

C=C1C(=O)O[C@H]2[C@H]1CC/C(COC(=O)/C=C/c1ccccn1)=C\CC[C@@]1(C)O[C@@H]21
IC50 (MDA-MB-231): 2.29 µM

C=C1C(=O)O[C@H]2[C@H]1CC/C(COC(=O)/C=C/c1ccc(C(C)C)cc1)=C\CC[C@@]1(C)O[C@@H]21
IC50 (MDA-MB-231): 1.33 µM

C=C1C(=O)O[C@H]2[C@H]1CC/C(COC(=O)/C=C/c1cc(OC)c(OC)c(OC)c1)=C\CC[C@@]1(C)O[C@@H]21
IC50 (MDA-MB-231): 0.95 µM | IC50 (SUM-159-PT): 0.86 µM | IC50 (MCF7): 1.39 µM | IC50 (Bcap37): 1.96 µM | IC50 (4T1): 0.63 µM

C=C1C(=O)O[C@H]2[C@H]1CC/C(COC(=O)/C(=C/c1cc(OC)ccc1OC)c1ccc(OC)cc1)=C\CC[C@@]1(C)O[C@@H]21
IC50 (MDA-MB-231): 2.51 µM

C=C1C(=O)O[C@H]2[C@H]1CC/C(COC(=O)/C=C/c1ccc(C(F)(F)F)cc1)=C\CC[C@@]1(C)O[C@@H]21
IC50 (MDA-MB-231): 2.52 µM

C=C1C(=O)O[C@H]2[C@H]1CC/C(COC(=O)/C=C/c1ccccc1F)=C\CC[C@@]1(C)O[C@@H]21
IC50 (MDA-MB-231): 1.8 µM

C=C1C(=O)O[C@H]2[C@H]1CC/C(COC(=O)/C=C/c1cccc(Cl)c1)=C\CC[C@@]1(C)O[C@@H]21
IC50 (MDA-MB-231): 1.78 µM

C=C1C(=O)O[C@H]2[C@H]1CC/C(COC(=O)/C=C/c1ccc(OC)c(OC)c1OC)=C\CC[C@@]1(C)O[C@@H]21
IC50 (MDA-MB-231): 1.77 µM

C=C1C(=O)O[C@H]2[C@H]1CC/C(COC(=O)/C=C/c1cccc(C)c1)=C\CC[C@@]1(C)O[C@@H]21
IC50 (MDA-MB-231): 1.08 µM

C=C1C(=O)O[C@H]2[C@H]1CC/C(COC(=O)/C=C/c1ccc(OC)c(OC)c1)=C\CC[C@@]1(C)O[C@@H]21
IC50 (MDA-MB-231): 1.95 µM

C=C1C(=O)O[C@H]2[C@H]1CC/C(COC(=O)/C=C/c1ccc3c(c1)OCO3)=C\CC[C@@]1(C)O[C@@H]21
IC50 (MDA-MB-231): 1.8 µM

C=C1C(=O)O[C@H]2[C@H]1CC/C(COC(=O)/C=C/c1ccc(OC(C)=O)cc1)=C\CC[C@@]1(C)O[C@@H]21
IC50 (MDA-MB-231): 1.15 µM

C=C1C(=O)O[C@H]2[C@H]1CC/C(COC(=O)/C=C/c1c(F)cccc1F)=C\CC[C@@]1(C)O[C@@H]21
IC50 (MDA-MB-231): 1.59 µM

C=C1C(=O)O[C@H]2[C@H]1CC/C(COC(=O)/C(=C/c1cc(OC)ccc1OC)c1ccc(F)cc1)=C\CC[C@@]1(C)O[C@@H]21
IC50 (MDA-MB-231): 1.96 µM

COc1cccc(OC)c1/C=C/C(=O)OC/C1=C/CC[C@@]2(C)O[C@H]2[C@H]2OC(=O)[C@@H](C)[C@@H]2CC1
IC50 (MDA-MB-231): 7.6 µM

C=C1C(=O)O[C@H]2[C@H]1CC/C(COC(=O)/C=C/c1ccc(Br)cc1)=C\CC[C@@]1(C)O[C@@H]21
IC50 (MDA-MB-231): 1.02 µM

C=C1C(=O)O[C@H]2[C@H]1CC/C(COC(=O)/C=C/c1ccc(O)c(OC)c1)=C\CC[C@@]1(C)O[C@@H]21
IC50 (MDA-MB-231): 2.01 µM

C=C1C(=O)O[C@H]2[C@H]1CC/C(COC(=O)/C(C#N)=C/c1cc(OC)ccc1OC)=C\CC[C@@]1(C)O[C@@H]21
IC50 (MDA-MB-231): 2.35 µM

C=C1C(=O)O[C@H]2[C@H]1CC/C(COC(=O)/C(=C/c1cc(OC)ccc1OC)c1ccc(C(F)(F)F)cc1)=C\CC[C@@]1(C)O[C@@H]21
IC50 (MDA-MB-231): 1.98 µM

C=C1C(=O)O[C@H]2[C@H]1CC/C(COC(=O)/C(=C/c1cc(OC)ccc1OC)c1ccc(SC)cc1)=C\CC[C@@]1(C)O[C@@H]21
IC50 (MDA-MB-231): 1.87 µM

C=C1C(=O)O[C@H]2[C@H]1CC/C(COC(=O)/C(=C/c1cc(OC)ccc1OC)c1ccc(Br)cc1)=C\CC[C@@]1(C)O[C@@H]21
IC50 (MDA-MB-231): 2.01 µM

C=C1C(=O)O[C@H]2[C@H]1CC/C(COC(=O)/C=C/c1cccc(F)c1)=C\CC[C@@]1(C)O[C@@H]21
IC50 (MDA-MB-231): 1.73 µM

C=C1C(=O)O[C@H]2[C@H]1CC/C(COC(=O)/C=C/c1c(Cl)cccc1Cl)=C\CC[C@@]1(C)O[C@@H]21
IC50 (MDA-MB-231): 1.59 µM

C=C1C(=O)O[C@H]2[C@H]1CC/C(COC(=O)/C=C/c1cc(OC)cc(OC)c1)=C\CC[C@@]1(C)O[C@@H]21
IC50 (MDA-MB-231): 2.02 µM

C=C1C(=O)O[C@H]2[C@H]1CC/C(COC(=O)/C=C/c1ccccc1Cl)=C\CC[C@@]1(C)O[C@@H]21
IC50 (MDA-MB-231): 1.42 µM

C=C1C(=O)O[C@H]2[C@H]1CC/C(COC(=O)/C=C/c1cc(OC)c(OC)cc1OC)=C\CC[C@@]1(C)O[C@@H]21
IC50 (MDA-MB-231): 1.02 µM

C=C1C(=O)O[C@H]2[C@H]1CC/C(COC(=O)/C=C/c1ccc([N+](=O)[O-])cc1)=C\CC[C@@]1(C)O[C@@H]21
IC50 (MDA-MB-231): 1.93 µM
